From ChEMBL document CHEMBL3352188, “Synthesis, antimicrobial and molecular docking studies of enantiomerically pure N-alkylated β-amino alcohols from phenylpropanolamines” (2014)

Legend:
Pseudomonas aeruginosa [1] = assay: Antimicrobial activity against Pseudomonas aeruginosa MTCC 741 at 1 mg/disc after 24 hrs by disc diffusion assay; format: functional
In short: (§1)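 Disc diffusion on Mueller Hinton agar. Inoculum was grown in MHB for 24 h at 37 °C, swabbed onto the plates and dried for 10 min. Discs with 1 mg compound were left 30 min at room temperature for diffusion, then incubated at 37 °C for 24 h. Inhibition zone was read in mm; run twice. Solvent was the negative control, streptomycin the positive control.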

Candida albicans [2] = assay: Antimicrobial activity against Candida albicans MTCC 227 at 1 mg/disc after 24 hrs by disc diffusion assay; format: functional
Malassezia pachydermatis [3] = assay: Antimicrobial activity against Malassezia pachydermatis at 1 mg/disc after 24 hrs by disc diffusion assay; format: functional
Bacillus subtilis [4] = assay: Antimicrobial activity against Bacillus subtilis MTCC 441 after 24 hrs by two fold dilution method; format: functional; conditions: MTCC 441, 24 h
In short: (§2)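 Broth two-fold serial dilution in 96-well plates from 1000 to 7.81 µg/mL, compound in DMSO (2%). Inoculum was grown in MHB for 24 h at 37 °C; plates were incubated 24 h at 37 °C. 5 µL of broth was spotted onto MHA; MIC was the lowest concentration with no visible growth on agar. Streptomycin was the positive control.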

Micrococcus luteus [5] = assay: Antimicrobial activity against Micrococcus luteus MTCC 106 after 24 hrs by two fold dilution method; format: functional; conditions: MTCC 106, 24 h; in short: as §2
Klebsiella aerogenes [6] = assay: Antimicrobial activity against Enterobacter aerogenes MTCC 111 after 24 hrs by two fold dilution method; format: functional; conditions: MTCC 111, 24 h; in short: as §2
Staphylococcus aureus [7] = assay: Antimicrobial activity against Staphylococcus aureus MTCC 96 after 24 hrs by two fold dilution method; format: functional; conditions: MTCC 96, 24 h; in short: as §2
Salmonella typhimurium [8] = assay: Antimicrobial activity against Salmonella typhimurium MTCC 1251 after 24 hrs by two fold dilution method; format: functional, Salmonella enterica subsp. enterica serovar Typhimurium; conditions: Salmonella enterica, MTCC 1251, 24 h; in short: as §2
Klebsiella pneumoniae [9] = assay: Antimicrobial activity against Klebsiella pneumoniae MTCC 109 after 24 hrs by two fold dilution method; format: functional; conditions: MTCC 109, 24 h; in short: as §2
Proteus vulgaris [10] = assay: Antimicrobial activity against Proteus vulgaris MTCC 1771 after 24 hrs by two fold dilution method; format: functional; conditions: MTCC 1771, 24 h; in short: as §2
Staphylococcus aureus [11] = assay: Antimicrobial activity against methicillin-resistant Staphylococcus aureus MTCC 96 after 24 hrs by two fold dilution method; format: functional; conditions: MTCC 96, 24 h; in short: as §2
[12] = tested on: Salmonella enterica subsp. enterica serovar Paratyphi B; assay: Antimicrobial activity against Salmonella paratyphi B after 24 hrs by two fold dilution method; format: functional; in short: as §2
Shigella flexneri [13] = assay: Antimicrobial activity against Shigella flexneri MTCC 1457 after 24 hrs by two fold dilution method; format: functional; conditions: MTCC 1457, 24 h; in short: as §2
Pseudomonas aeruginosa [14] = assay: Antimicrobial activity against Pseudomonas aeruginosa MTCC 741 after 24 hrs by two fold dilution method; format: functional; conditions: MTCC 741, 24 h; in short: as §2
Candida albicans [15] = assay: Antimicrobial activity against Candida albicans MTCC 227 after 48 to 72 hrs by two fold dilution method; format: functional
In short: (§3)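 Yeast was grown in Sabouraud dextrose broth at 28 °C for 48 h and tested per CLSI reference methods. Two-fold serial dilutions from 1000 to 7.81 µg/mL, compound in DMSO (2%), in 96-well plates, incubated 48–72 h at 28 °C. MIC was the lowest concentration with no visible fungal growth. Ketoconazole was the positive control.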

Malassezia pachydermatis [16] = assay: Antimicrobial activity against Malassezia pachydermatis after 48 to 72 hrs by two fold dilution method; format: functional; in short: as §3
Bacillus subtilis [17] = assay: Bactericidal activity against Bacillus subtilis MTCC 441 after 24 hrs by two fold dilution method; format: functional; conditions: MTCC 441, 24 h
In short: (§4)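 Tubes held 5 mL MHB with two-fold dilutions from 1000 to 7.81 µg/mL and were inoculated with 5 × 10^5 to 1 × 10^6 cells in 0.1 mL MHB, incubated without shaking. Turbidity was checked at 20 h, tubes vortexed and re-incubated 4 h.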

Micrococcus luteus [18] = assay: Bactericidal activity against Micrococcus luteus MTCC 106 after 24 hrs by two fold dilution method; format: functional; conditions: MTCC 106, 24 h; in short: as §4
Klebsiella aerogenes [19] = assay: Bactericidal activity against Enterobacter aerogenes MTCC 111 after 24 hrs by two fold dilution method; format: functional; conditions: MTCC 111, 24 h; in short: as §4
Staphylococcus aureus [20] = assay: Bactericidal activity against Staphylococcus aureus MTCC 96 after 24 hrs by two fold dilution method; format: functional; conditions: MTCC 96, 24 h; in short: as §4
Salmonella typhimurium [21] = assay: Bactericidal activity against Salmonella typhimurium MTCC 1251 after 24 hrs by two fold dilution method; format: functional, Salmonella enterica subsp. enterica serovar Typhimurium; conditions: Salmonella enterica, MTCC 1251, 24 h; in short: as §4
Klebsiella pneumoniae [22] = assay: Bactericidal activity against Klebsiella pneumoniae MTCC 109 after 24 hrs by two fold dilution method; format: functional; conditions: MTCC 109, 24 h; in short: as §4
Proteus vulgaris [23] = assay: Bactericidal activity against Proteus vulgaris MTCC 1771 after 24 hrs by two fold dilution method; format: functional; conditions: MTCC 1771, 24 h; in short: as §4
Staphylococcus aureus [24] = assay: Bactericidal activity against methicillin-resistant Staphylococcus aureus MTCC 96 after 24 hrs by two fold dilution method; format: functional; conditions: MTCC 96, 24 h; in short: as §4
[25] = tested on: Salmonella enterica subsp. enterica serovar Paratyphi B; assay: Bactericidal activity against Salmonella paratyphi B after 24 hrs by two fold dilution method; format: functional; in short: as §4
Shigella flexneri [26] = assay: Bactericidal activity against Shigella flexneri MTCC 1457 after 24 hrs by two fold dilution method; format: functional; conditions: MTCC 1457, 24 h; in short: as §4
Pseudomonas aeruginosa [27] = assay: Bactericidal activity against Pseudomonas aeruginosa MTCC 741 after 24 hrs by two fold dilution method; format: functional; conditions: MTCC 741, 24 h; in short: as §4
Candida albicans [28] = assay: Fungicidal activity against Candida albicans MTCC 227 after 48 to 72 hrs by two fold dilution method; format: functional
Malassezia pachydermatis [29] = assay: Fungicidal activity against Malassezia pachydermatis after 48 to 72 hrs by two fold dilution method; format: functional
Bacillus subtilis [30] = assay: Antimicrobial activity against Bacillus subtilis MTCC 441 at 1 mg/disc after 24 hrs by disc diffusion assay; format: functional; in short: as §1
Micrococcus luteus [31] = assay: Antimicrobial activity against Micrococcus luteus MTCC 106 at 1 mg/disc after 24 hrs by disc diffusion assay; format: functional; in short: as §1
Klebsiella aerogenes [32] = assay: Antimicrobial activity against Enterobacter aerogenes MTCC 111 at 1 mg/disc after 24 hrs by disc diffusion assay; format: functional; in short: as §1
Staphylococcus aureus [33] = assay: Antimicrobial activity against Staphylococcus aureus MTCC 96 at 1 mg/disc after 24 hrs by disc diffusion assay; format: functional; in short: as §1
Salmonella typhimurium [34] = assay: Antimicrobial activity against Salmonella typhimurium MTCC 1251 at 1 mg/disc after 24 hrs by disc diffusion assay; format: functional, Salmonella enterica subsp. enterica serovar Typhimurium; in short: as §1
Klebsiella pneumoniae [35] = assay: Antimicrobial activity against Klebsiella pneumoniae MTCC 109 at 1 mg/disc after 24 hrs by disc diffusion assay; format: functional; in short: as §1
Proteus vulgaris [36] = assay: Antimicrobial activity against Proteus vulgaris MTCC 1771 at 1 mg/disc after 24 hrs by disc diffusion assay; format: functional; in short: as §1
Staphylococcus aureus [37] = assay: Antimicrobial activity against […] Staphylococcus aureus MTCC 96 at 1 mg/disc after 24 hrs by disc diffusion assay; format: functional; in short: as §1
[38] = tested on: Salmonella enterica subsp. enterica serovar Paratyphi B; assay: Antimicrobial activity against Salmonella paratyphi B at 1 mg/disc after 24 hrs by disc diffusion assay; format: functional; in short: as §1
Shigella flexneri [39] = assay: Antimicrobial activity against Shigella flexneri MTCC 1457 at 1 mg/disc after 24 hrs by disc diffusion assay; format: functional; in short: as §1

In the case of `CC(C)C[C@@H](C)N[C@@H](C)[C@H](O)c1ccccc1.Cl`, the “inhibition zone (IZ)” value (Pseudomonas aeruginosa [1]) is reported as 17 mm, the “inhibition zone (IZ)” value (Candida albicans [2]) is reported as 17 mm and the “inhibition zone (IZ)” value (Malassezia pachydermatis [3]) is reported as 16 mm. The MIC (Bacillus subtilis [4]) was 125 µg/mL, the MIC (Micrococcus luteus [5]) was 62.5 µg/mL and the MIC (Klebsiella aerogenes [6]) was 125 µg/mL. The MIC (Staphylococcus aureus [7]) was 62.5 µg/mL, the MIC (Salmonella typhimurium [8]) was 125 µg/mL and the MIC (Klebsiella pneumoniae [9]) was 62.5 µg/mL. For the same compound, the MIC (Proteus vulgaris [10]) was 125 µg/mL, the MIC (Staphylococcus aureus [11]) was 62.5 µg/mL and the MIC [12] was 125 µg/mL. For the same compound, the MIC (Shigella flexneri [13]) was 125 µg/mL, the MIC (Pseudomonas aeruginosa [14]) was 62.5 µg/mL and the MIC (Candida albicans [15]) was 62.5 µg/mL. The MIC (Malassezia pachydermatis [16]) was 62.5 µg/mL, the MBC (Bacillus subtilis [17]) was 250 µg/mL and the MBC (Micrococcus luteus [18]) was 62.5 µg/mL. It also gave an MBC (Klebsiella aerogenes [19]) of 125 µg/mL, an MBC (Staphylococcus aureus [20]) of 125 µg/mL and an MBC (Salmonella typhimurium [21]) of 250 µg/mL. For the same compound, the MBC (Klebsiella pneumoniae [22]) was 62.5 µg/mL, the MBC (Proteus vulgaris [23]) was 250 µg/mL and the MBC (Staphylococcus aureus [24]) was 125 µg/mL. It also gave an MBC [25] of 250 µg/mL, an MBC (Shigella flexneri [26]) of 250 µg/mL and an MBC (Pseudomonas aeruginosa [27]) of 125 µg/mL. For the same compound, the MFC (Candida albicans [28]) was 62.5 µg/mL, the MFC (Malassezia pachydermatis [29]) was 62.5 µg/mL and the “inhibition zone (IZ)” value (Bacillus subtilis [30]) was 15 mm. For the same compound, the “inhibition zone (IZ)” value (Micrococcus luteus [31]) was 16 mm, the “inhibition zone (IZ)” value (Klebsiella aerogenes [32]) was 14 mm and the “inhibition zone (IZ)” value (Staphylococcus aureus [33]) was 17 mm. For the same compound, the “inhibition zone (IZ)” value (Salmonella typhimurium [34]) was 14 mm, the “inhibition zone (IZ)” value (Klebsiella pneumoniae [35]) was 16 mm and the “inhibition zone (IZ)” value (Proteus vulgaris [36]) was 15 mm. The “inhibition zone (IZ)” value (Staphylococcus aureus [37]) was 16 mm, the “inhibition zone (IZ)” value [38] was 13 mm and the “inhibition zone (IZ)” value (Shigella flexneri [39]) was 15 mm.
In the case of `C[C@H](N[C@H](C)[C@@H](O)c1ccccc1)c1ccccc1.Cl`, the “inhibition zone (IZ)” value (Pseudomonas aeruginosa [1]) is reported as 10 mm, the “inhibition zone (IZ)” value (Candida albicans [2]) is reported as 15 mm and the “inhibition zone (IZ)” value (Malassezia pachydermatis [3]) is reported as 14 mm. For the same compound, the MIC (Bacillus subtilis [4]) was 62.5 µg/mL, the MIC (Micrococcus luteus [5]) was 125 µg/mL and the MIC (Klebsiella aerogenes [6]) was 125 µg/mL. It also gave an MIC (Staphylococcus aureus [7]) of 125 µg/mL, an MIC (Salmonella typhimurium [8]) of 250 µg/mL and an MIC (Klebsiella pneumoniae [9]) of 125 µg/mL. The MIC (Proteus vulgaris [10]) was 250 µg/mL, the MIC (Staphylococcus aureus [11]) was 125 µg/mL and the MIC [12] was 250 µg/mL. The MIC (Shigella flexneri [13]) was 250 µg/mL, the MIC (Pseudomonas aeruginosa [14]) was 250 µg/mL and the MIC (Candida albicans [15]) was 125 µg/mL. It also gave an MIC (Malassezia pachydermatis [16]) of 125 µg/mL, an MBC (Bacillus subtilis [17]) of 62.5 µg/mL and an MBC (Micrococcus luteus [18]) of 125 µg/mL. It also gave an MBC (Klebsiella aerogenes [19]) of 250 µg/mL, an MBC (Staphylococcus aureus [20]) of 250 µg/mL and an MBC (Salmonella typhimurium [21]) of 250 µg/mL. For the same compound, the MBC (Klebsiella pneumoniae [22]) was 250 µg/mL, the MBC (Proteus vulgaris [23]) was 500 µg/mL and the MBC (Staphylococcus aureus [24]) was 125 µg/mL. For the same compound, the MBC [25] was 500 µg/mL, the MBC (Shigella flexneri [26]) was 500 µg/mL and the MBC (Pseudomonas aeruginosa [27]) was 500 µg/mL. The MFC (Candida albicans [28]) was 125 µg/mL, the MFC (Malassezia pachydermatis [29]) was 125 µg/mL and the “inhibition zone (IZ)” value (Bacillus subtilis [30]) was 16 mm. The “inhibition zone (IZ)” value (Micrococcus luteus [31]) was 15 mm, the “inhibition zone (IZ)” value (Klebsiella aerogenes [32]) was 14 mm and the “inhibition zone (IZ)” value (Staphylococcus aureus [33]) was 15 mm. The “inhibition zone (IZ)” value (Salmonella typhimurium [34]) was 12 mm, the “inhibition zone (IZ)” value (Klebsiella pneumoniae [35]) was 15 mm and the “inhibition zone (IZ)” value (Proteus vulgaris [36]) was 13 mm. For the same compound, the “inhibition zone (IZ)” value (Staphylococcus aureus [37]) was 14 mm, the “inhibition zone (IZ)” value [38] was 13 mm and the “inhibition zone (IZ)” value (Shigella flexneri [39]) was 12 mm.
